Columns and labels:
[1] = tested on: BC; experiment: Cytotoxicity against BC cells; format: functional, cell-based; details: Homo sapiens
Outline: (§1)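 Colorimetric cytotoxicity assay after Skehan on KB, BC and vero cell lines. Maximum concentration tested 130 µM. Ellipticine was the positive control. IC50 is reported in µM.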

[2] = tested on: KB; experiment: Cytotoxicity against KB cells; format: functional, cell-based; details: Homo sapiens; outline: as §1
[3] = tested on: Vero; experiment: Cytotoxicity against vero cells.; format: functional, cell-based; details: Chlorocebus sabaeus; outline: as §1
[4] = tested on: Plasmodium falciparum; experiment: Antimalarial activity against Plasmodium falciparum; format: functional, organism-based
Outline: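 P. falciparum K1 (multidrug-resistant), asexual erythrocytic stage kept in continuous in vitro culture; microculture radioisotope method after Desjardins. EC50 is the concentration giving 50% reduction in parasite growth, measured as [3H]hypoxanthine uptake. Artemisinin and dihydroartemisinin served as standards.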

[5] = Therapeutic index (TI) determined as IC50 of vero cells to that of EC50; format: cell-based; details: plasmodium falciparum, read-out: TI
[6] = tested on: BC; experiment: Cytotoxicity against BC cells.; format: functional, cell-based; details: Homo sapiens; outline: as §1
[7] = Cytotoxicity against KB cells.; format: functional, cell-based; details: Homo sapiens; outline: as §1

| Structure (SMILES) | IA [1] | IA [2] | IC50 [3] | EC50 [4] | selectivity ratio [5] | IC50 [6] | IC50 [7] |
| --- | --- | --- | --- | --- | --- | --- | --- |
| CCCC[C@H]1C(=O)O[C@@H]2O[C@]3(C)CC[C@H]4[C@H](C)CC[C@@H]1[C@@]24OO3 | Cytotoxic | Cytotoxic | > 130000 nM | 11.3 nM | > 1.2 |  |  |
| C[C@@H]1CC[C@H]2[C@@H](Cc3cccc(F)c3)C(=O)O[C@@H]3O[C@]4(C)CC[C@@H]1[C@]32OO4 | Cytotoxic | Cytotoxic | > 130000 nM | 20.7 nM | 6.3 |  |  |
| C[C@@H]1CC[C@H]2[C@H](CCCCCCC[C@@H]3C(=O)O[C@@H]4O[C@@]5(C)CC[C@H]6[C@H](C)CC[C@@H]3[C@@]46OO5)C(=O)O[C@@H]3O[C@@]4(C)CC[C@@H]1[C@]32OO4 |  |  | 4900 nM | 1.1 nM |  | 1100 nM | 1100 nM |
| CCCC[C@@H]1C(=O)O[C@@H]2O[C@]3(C)CC[C@H]4[C@H](C)CC[C@@H]1[C@@]24OO3 | Cytotoxic |  | > 130000 nM | 13.8 nM | > 9.4 |  | 54000 nM |
| C[C@@H]1CCC2[C@H](CCCCCC[C@H]3C(=O)O[C@@H]4O[C@@]5(C)CC[C@H]6[C@H](C)CCC3[C@@]46OO5)C(=O)O[C@@H]3O[C@]4(C)CC[C@@H]1C23OO4 (some centres not stated) |  |  | 10000 nM | 10.5 nM | 9.5 | 1600 nM | 1800 nM |
| CC1CCC2C(CSCCCCSCC3C(=O)OC4OC5(C)CCC6C(C)CCC3C46OO5)C(=O)OC3OC4(C)CCC1C32OO4 (configuration not stated) |  |  |  | 5.7 nM |  |  |  |
| CC1CCC2C(CCCCCCC3(CC4C(=O)OC5OC6(C)CCC7C(C)CCC4C57OO6)C(=O)OC4OC5(C)CCC6C(C)CCC3C46OO5)C(=O)OC3OC4(C)CCC1C32OO4 (configuration not stated) |  |  | 6600 nM | 2.4 nM | 2.8 | 1200 nM | 1700 nM |
| CC1CCC2C(CCCCCCCC3(CC4C(=O)OC5OC6(C)CCC7C(C)CCC4C57OO6)C(=O)OC4OC5(C)CCC6C(C)CCC3C46OO5)C(=O)OC3OC4(C)CCC1C32OO4 (configuration not stated) |  |  | 10000 nM | 3.1 nM |  | 2000 nM | 2800 nM |
| CCN(CC)C(=S)SC(CC1C(=O)O[C@@H]2O[C@]3(C)CC[C@H]4[C@H](C)CC[C@@H]1C24OO3)SC(=S)N(CC)CC (some centres not stated) |  |  | 6600 nM | 1.9 nM | 3.5 | 2400 nM | 2500 nM |
| CC1CCC2C(CC3(CCCCCCCC4(CC5C(=O)OC6OC7(C)CCC8C(C)CCC5C68OO7)C(=O)OC5OC6(C)CCC7C(C)CCC4C57OO6)C(=O)OC4OC5(C)CCC6C(C)CCC3C46OO5)C(=O)OC3OC4(C)CCC1C32OO4 (configuration not stated) |  |  | > 42000 nM | > 20 nM | > 2.1 | 9600 nM | 5400 nM |
| CC1CCC2C(CC3(CCCCCCC4(CC5C(=O)OC6OC7(C)CCC8C(C)CCC5C68OO7)C(=O)OC5OC6(C)CCC7C(C)CCC4C57OO6)C(=O)OC4OC5(C)CCC6C(C)CCC3C46OO5)C(=O)OC3OC4(C)CCC1C32OO4 (configuration not stated) |  |  | 9200 nM | 5.8 nM | 1.6 | 2800 nM | 2000 nM |
| CCCCC[C@@H]1C(=O)O[C@@H]2O[C@]3(C)CC[C@H]4[C@H](C)CC[C@@H]1[C@@]24OO3 |  |  | 19000 nM | 11.7 nM | 1.6 | 11000 nM | 11000 nM |
| CC1CCC2C(CSCCCSCC3C(=O)OC4OC5(C)CCC6C(C)CCC3C46OO5)C(=O)OC3OC4(C)CCC1C32OO4 (configuration not stated) |  |  |  | 13 nM |  |  |  |
| CCCCCC[C@H]1C(=O)O[C@@H]2O[C@]3(C)CC[C@H]4[C@H](C)CC[C@@H]1[C@@]24OO3 |  |  | 16000 nM | 12.9 nM | 1.2 | 5700 nM | 6200 nM |
| C[C@@H]1CC[C@H]2[C@H](Cc3cccc(F)c3)C(=O)O[C@@H]3O[C@]4(C)CC[C@@H]1[C@]32OO4 |  |  | > 130000 nM | 18.2 nM | 7.1 | 41000 nM | 44000 nM |
| CC1CCC2C(CSCCSCC3C(=O)OC4OC5(C)CCC6C(C)CCC3C46OO5)C(=O)OC3OC4(C)CCC1C32OO4 (configuration not stated) |  |  |  | 7.4 nM |  |  |  |
| CC1CCC2C(CC3(Cc4ccc(F)cc4)C(=O)OC4OC5(C)CCC6C(C)CCC3C46OO5)C(=O)OC3OC4(C)CCC1C32OO4 (configuration not stated) |  |  | 1100 nM | 2.3 nM | 4.8 | 7400 nM | 7700 nM |
| C[C@@H]1CC[C@H]2[C@H](CCCCCCC[C@H]3C(=O)O[C@@H]4O[C@@]5(C)CC[C@H]6[C@H](C)CC[C@@H]3[C@@]46OO5)C(=O)O[C@@H]3O[C@@]4(C)CC[C@@H]1[C@]32OO4 |  |  | 2800 nM | 0.91 nM | 3.1 | 360 nM | 760 nM |
| CCCCCC[C@@H]1C(=O)O[C@@H]2O[C@]3(C)CC[C@H]4[C@H](C)CC[C@@H]1[C@@]24OO3 |  |  | 14000 nM | 13.8 nM | 1 | 6200 nM | 6200 nM |
| C[C@@H]1CCC2[C@H](CCCCCC[C@@H]3C(=O)O[C@@H]4O[C@@]5(C)CC[C@H]6[C@H](C)CCC3[C@@]46OO5)C(=O)O[C@@H]3O[C@]4(C)CC[C@@H]1C23OO4 (some centres not stated) |  |  | 10000 nM | 1.4 nM | 7.1 | 1600 nM | 2300 nM |
| CC1CCC2C(CC3(Cc4cccc(F)c4)C(=O)OC4OC5(C)CCC6C(C)CCC3C46OO5)C(=O)OC3OC4(C)CCC1C32OO4 (configuration not stated) |  |  | 5500 nM | 2.1 nM | 2.6 | 3500 nM | 4000 nM |
| CC1CCC2C(CC3(CCCCc4ccccc4)C(=O)OC4OC5(C)CCC6C(C)CCC3C46OO5)C(=O)OC3OC4(C)CCC1C32OO4 (configuration not stated) |  |  | 2400 nM | 3.4 nM | 7.1 | 1200 nM | 5700 nM |
| C[C@@H]1CC[C@H]2[C@@H](CCCCc3ccccc3)C(=O)O[C@@H]3O[C@]4(C)CC[C@@H]1[C@]32OO4 |  |  | 16000 nM | 8.4 nM | 1.9 | 14000 nM | 11000 nM |
| C[C@@H]1CC[C@H]2[C@H](CCCCc3ccccc3)C(=O)O[C@@H]3O[C@]4(C)CC[C@@H]1[C@]32OO4 |  |  | 13000 nM | 10.3 nM | 1.3 | 5000 nM | 5200 nM |
| C[C@@H]1CC[C@H]2[C@H](Cc3ccc(F)cc3)C(=O)O[C@@H]3O[C@]4(C)CC[C@@H]1[C@]32OO4 |  |  | 120000 nM | 12.9 nM | 9.3 | 41000 nM | 35000 nM |
| C[C@@H]1CC[C@H]2C(C[C@]3(C)C(=O)O[C@@H]4O[C@]5(C)CC[C@H]6[C@H](C)CC[C@@H]3[C@@]46OO5)C(=O)O[C@@H]3O[C@]4(C)CC[C@@H]1C32OO4 (some centres not stated) |  |  | 89000 nM | 1 nM | 8.9 | 13000 nM | 23000 nM |
| CC1CCC2C(CSCCCCCSCC3C(=O)OC4OC5(C)CCC6C(C)CCC3C46OO5)C(=O)OC3OC4(C)CCC1C32OO4 (configuration not stated) |  |  |  | 12 nM |  |  |  |
| CCCCCC1(CC2C(=O)OC3OC4(C)CCC5C(C)CCC2C35OO4)C(=O)OC2OC3(C)CCC4C(C)CCC1C24OO3 (configuration not stated) |  |  | 63000 nM | 3.9 nM | 1.6 | 36000 nM | 23000 nM |

From ChEMBL document CHEMBL1134326, “C-16 artemisinin derivatives and their antimalarial and cytotoxic activities: syntheses of artemisinin monomers, dimers, trimers, and tetramers by nucleophilic additions to artemisitene” (J Med Chem, 2001)
